The source made the active and inactive calls. No cut-off for these calls is given here.

The results in this text go back to ChEMBL document CHEMBL4765333, “Novel NO-releasing scopoletin derivatives induce cell death via mitochondrial apoptosis pathway and cell cycle arrest” (Eur J Med Chem, 2020).

Series [1] in a line: Induction of intracellular reactive oxygen species generation in human MDA-MB-231 cells assessed as proportion of FL1-H positive cells at 2 uM measured after 24 hrs by DCFH-DA staining based flow cytometry analysis (reference value: 47.8%). It counts as functional, MDA-MB-23. (Flow cytometry measures light scatter and fluorescence of single cells or particles in a stream.)
Series [2] relates to MDA-MB-231. The series is described as follows: Induction of apoptosis in human MDA-MB-231 cells assessed as late apoptotic cells at 1.5 uM after 24 hrs by Annexin V/propidium iodide based flow cytometric analysis (reference value: 0.038%). It is filed as functional. In short, it runs like this:
(§1)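 MDA-MB-231 cells (2×10^5/well) attached 24 h, then treated 24 h with 1, 1.5, 2 or 3 µM, DMSO as control. Cells harvested, PBS-washed, resuspended in binding buffer, stained with Annexin V and PI for 30 min at 37°C in the dark, and analysed by flow cytometry for quadrant percentages; three experiments.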

Series [3] has as its system MDA-MB-231. Description: Induction of apoptosis in human MDA-MB-231 cells assessed as early apoptotic cells at 2 uM after 24 hrs by Annexin V/propidium iodide based flow cytometric analysis (reference value: 0.94%). It counts as functional. In short, it runs like this: as §1
The subject of series [4] is MDA-MB-231. The series is described as follows: Induction of apoptosis in human MDA-MB-231 cells assessed as increase in cleaved PARP protein expression incubated for 8 hrs by Western blot analysis. It is filed as functional, cell-based. The following applies: dose 1.5-6 µM. In short, it runs like this: (§2)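 MDA-MB-231 cells (8×10^5 per 60 mm dish) attached 24 h, then exposed 8 h to 1.5, 3 or 6 µM, DMSO as control. Lysates quantified by BCA; 30 µg protein run on 4–20% SDS-PAGE, transferred to PVDF, probed for Bcl-2, Bax, Bad, cleaved caspase-9, cleaved caspase-3 and PARP, with ECL detection. Densitometric relative levels; three experiments.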

In series [5] the test system is MDA-MB-231. The series is described as follows: Induction of apoptosis in human MDA-MB-231 cells assessed as early apoptotic cells at 3 uM after 24 hrs by Annexin V/propidium iodide based flow cytometric analysis (reference value: 0.94%). It counts as functional. A digest of the protocol: as §1
A short description of series [6]: Prodrug release in human MDA-MB-231 cells assessed as increase in intracellular NO level at 1 to 10 uM measured after 2.5 hrs by DAF-FM DA reagent based scanning electron microscopy. It is filed as ADME, cell-based. The following applies: mda-mb-231, 2.5 h, in the assay text read “laser scanning confocal microscopy” for “scanning electron microscopy”, dose 1-10 µM. In short, it runs like this:
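After 24 h growth at 5×10^4 cells/well, MDA-MB-231 cells loaded with DAF-FM DA (5 µM) 30 min at 37°C, 5% CO2, PBS-washed, then incubated 2.5 h with compound at 1 or 10 µM (scopoletin at 10 µM). NO fluorescence imaged by laser scanning confocal microscopy.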

Series [7] concerns MDA-MB-231. The series is described as follows: Induction of mitochondrial membrane potential depolarization in human MDA-MB-231 cells assessed as proportion of cells with hyperpolarized MMP at 1.5 uM incubated for 18 hrs by JC-1 staining based flow cytometry (reference value: 98.4%). It counts as functional.
Series [8] has as its system MDA-MB-231. Description: Induction of mitochondrial membrane potential depolarization in human MDA-MB-231 cells assessed as proportion of cells with depolarized MMP at 2 uM incubated for 18 hrs by JC-1 staining based flow cytometry (reference value: 0.72%). It is filed as functional.
In series [9] the test system is MDA-MB-231. Description: Induction of mitochondrial membrane potential depolarization in human MDA-MB-231 cells assessed as proportion of cells with depolarized MMP at 1 uM incubated for 18 hrs by JC-1 staining based flow cytometry (reference value: 0.72%). It is filed as functional.
The test system of series [10] is MDA-MB-231. The series is described as follows: Induction of apoptosis in human MDA-MB-231 cells assessed as viable cells at 1 uM after 24 hrs by Annexin V/propidium iodide based flow cytometric analysis (reference value: 99%). It is filed as functional. The following applies: read-out: Activity. In short, it runs like this:
as §1

The test system of series [11] is MDA-MB-231. The series is described as follows: Induction of apoptosis in human MDA-MB-231 cells assessed as downregulation of Bcl-2 expression at 1.5 to 6 uM measured after 8 hrs by Western blot analysis. It is filed as functional, cell-based. As to conditions: dose 1.5-6 µM. A digest of the protocol:
as §2
In general terms: A western blot detects proteins with antibodies after separation by electrophoresis.

Series [12] in a line: Antiproliferative activity against human MDA-MB-231 cells assessed as inhibition of cell proliferation rate at 4 uM measured after 48 hrs by MTT assay. The following applies: MDA-MB-23. It counts as functional. In short, it runs like this: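 MDA-MB-231 cells in DMEM with 10% FBS, ~5,000 cells/well, 24 h attachment, then compound for 48 h at 37°C, 5% CO2. MTT 0.5 mg/ml final for 4 h, DMSO solubilization, absorbance 570 nm; inhibition relative to untreated cells; experiments done three times.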
(Tetrazolium assays rely on reduction of a dye to a coloured formazan, in cell work by metabolically active cells.)

Series [13] relates to MDA-MB-231. The series is described as follows: Induction of mitochondrial membrane potential depolarization in human MDA-MB-231 cells assessed as proportion of cells with hyperpolarized MMP at 1 uM incubated for 18 hrs by JC-1 staining based flow cytometry (reference value: 98.4%). It counts as functional.
The nature of series [14]: Induction of intracellular reactive oxygen species generation in human MDA-MB-231 cells assessed as proportion of FL1-H negative cells at 2 uM measured after 24 hrs by DCFH-DA staining based flow cytometry analysis (reference value: 52.2%). It counts as functional, MDA-MB-23.
Series [15] relates to MDA-MB-231. The series is described as follows: Induction of cell cycle arrest in human MDA-MB-231 cells assessed as accumulation at G0/G1 phase at 1.5 uM measured after 24 hrs by propidium iodide staining based flow cytometric method (reference value: 45.71%). It is filed as functional.
Series [16] concerns MDA-MB-231. Description: Induction of mitochondrial membrane potential depolarization in human MDA-MB-231 cells assessed as proportion of cells with hyperpolarized MMP at 2 uM incubated for 18 hrs by JC-1 staining based flow cytometry (reference value: 98.4%). It is filed as functional.
Series [17] concerns MDA-MB-231. Description: Induction of apoptosis in human MDA-MB-231 cells assessed as increase in cleaved caspase-3 protein expression incubated for 8 hrs by Western blot analysis. It counts as functional, cell-based. As to conditions: dose 1.5-6 µM. A digest of the protocol: as §2
Series [18] has as its system MDA-MB-231. Description: Induction of cell cycle arrest in human MDA-MB-231 cells assessed as accumulation at S phase at 1 uM measured after 24 hrs by propidium iodide staining based flow cytometric method (reference value: 36.25%). It is filed as functional.
Series [19] in a line: Induction of intracellular reactive oxygen species generation in human MDA-MB-231 cells assessed as proportion of FL1-H positive cells at 1 uM measured after 24 hrs by DCFH-DA staining based flow cytometry analysis (reference value: 47.8%). It is filed as functional, MDA-MB-23.
A short description of series [20]: Induction of intracellular reactive oxygen species generation in human MDA-MB-231 cells assessed as proportion of FL1-H positive cells at 1.5 uM measured after 24 hrs by DCFH-DA staining based flow cytometry analysis (reference value: 47.8%). It is filed as functional, MDA-MB-23.
Series [21] relates to MDA-MB-231. The series is described as follows: Inhibition of colony formation in human MDA-MB-231 cells at 0.25 uM incubated for 24 hrs followed by culturing in fresh medium for 10 days by crystal violet staining based assay. It is filed as functional, cell-based. A digest of the protocol: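 MDA-MB-231 seeded at 1.5×10^3 cells/well, 24 h attachment, then 24 h exposure to compound (0.25, 0.5, 1 µM) or DMSO; fresh medium for a further 10 days. Fixed in 4% paraformaldehyde 0.5 h at 4°C, crystal violet stained, dye dissolved in DMSO and absorbance read at 590 nm; performed three times.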

Series [22] has as its system MDA-MB-231. Description: Induction of mitochondrial membrane potential depolarization in human MDA-MB-231 cells assessed as proportion of cells with depolarized MMP at 1.5 uM incubated for 18 hrs by JC-1 staining based flow cytometry (reference value: 0.72%). It is filed as functional.
Series [23] concerns MDA-MB-231. Description: Induction of apoptosis in human MDA-MB-231 cells assessed as necrotic cells at 2 uM after 24 hrs by Annexin V/propidium iodide based flow cytometric analysis (reference value: 0.019%). It counts as functional. A digest of the protocol:
as §1

`COc1cc2cc(N)c(=O)oc2cc1OCCCOc1no[n+]([O-])c1S(=O)(=O)c1ccccc1`: the Activity in series [1] is 88.8%; in the series on MDA-MB-231 [2] it was 13.2%; in the series on MDA-MB-231 [3], 12.9%; in the series on MDA-MB-231 [4], “Dose-dependent effect”; in the series on MDA-MB-231 [5], 13.6%; in the series on MDA-MB-231 [7] it was 81.4%. The Activity is 31.5% in the series with MDA-MB-231 [8]; 5.4% in the series with MDA-MB-231 [9]; 93.2% in the series with MDA-MB-231 [13]; 11.2% in [14]; 41.85% in the series on MDA-MB-231 [15]; 67.8% in the series with MDA-MB-231 [16]. In addition, the Activity result in the series with MDA-MB-231 [17] is “Dose-dependent effect”; with MDA-MB-231 [18], 28.05%; in [19], 65%; in series [20], 82.7%; in the series with MDA-MB-231 [22] it was 17.7%; in the series with MDA-MB-231 [23], 0.2%. For the same compound, the Drug metabolism result in series [6] was “Metabolite_Detected”. Also, in the series on MDA-MB-231 [10], the viability at 1 µM was determined as 87.9%. The result with MDA-MB-231 [11] was Active. For the same compound, in series [12], the inhibition (commonly the drop in the measured response relative to a control, in per cent) at 4 µM stood at 91.2%. Also, in the series with MDA-MB-231 [21], the inhibition entry is “Active”.
